From ChEMBL document CHEMBL4622968, “Discovery of [1,2,4]triazolo[4,3-a]pyridines as potent Smoothened inhibitors targeting the Hedgehog pathway with improved antitumor activity in vivo” (Bioorg Med Chem, 2020) come the findings set out here.

The test system of series [1] is MDA-MB-468. As to the kind of experiment: Induction of cell cycle arrest in human MDA-MB-468 cells assessed as cell accumulation at S phase at 14 uM incubated for 48 hrs by propidium iodide staining-based flow cytometric analysis (reference value: 34.20 %). It counts as functional. In a few lines: (§1)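 Cells were seeded at 1.2×10^5 per well and treated for 48 h (MDA-MB-468: 14, 28, 56 μM). Cells were fixed in 75% ethanol at −20 °C overnight, stained with PI and analysed by flow cytometry. Mean ± S.D. of three independent experiments versus DMSO.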

Series [2] has as its system MDA-MB-468. As to the kind of experiment: Induction of cell cycle arrest in human MDA-MB-468 cells assessed as cell accumulation at G2/M phase at 56 uM incubated for 48 hrs by propidium iodide staining-based flow cytometric analysis (reference value: 26.66 %). It counts as functional. In outline: as §1
In general terms: A flow cytometer gives signals particle by particle.

The nature of series [3]: Toxicity in BALB/c mouse xenografted with human MDA-MB-468 cells assessed as body weight at 80 to 100 mg/kg, ig measured every day for 21 day. The format is organism-based. The conditions noted are these: in vivo, po, 504 h. In outline:
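Female BALB/c nude mice, 6–8 weeks, given 1.0×10^7 MDA-MB-468 cells s.c. in right posterior flank; at 100 mm3 tumours, randomized into groups of five. Daily gavage at 80 or 100 mg/kg in saline with 0.1% Tween 80, or vehicle alone; body weight recorded daily, tumour volume every 2 days; sacrificed day 21.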
For orientation: In xenograft studies the graft and the host belong to different species.

On to `O=C(Nc1ccc(Cl)c(-c2nnc3c(Cl)cccn23)c1)c1ccc(Cl)nc1Cl`, for which the Activity is reported as 45% in series [1], 42.57% in series [2] and “Non-Toxic” in series [3].
